Published values pooled from the literature.
Protocols differ between the studies behind these lines.
Target: High affinity nerve growth factor receptor (NTRK1, Homo sapiens, UniProt P04629)

CCN(CC)c1ccc(C2=NNC(=O)CC2C)cc1[N+](=O)[O-] (stereo not drawn)  remaining activity (enzyme activity, inhibitor; 10 µM): 118%
O=C(Nc1ccc(I)cc1)Nc1cccc(C(=O)Nc2ccc3[nH]ncc3c2)c1  inhibition (enzyme activity, inhibitor, FRET; 1 µM): 47.4%
Cc1c(NC(=O)c2cc(C(N)=O)nc3cc(F)ccc23)c(C(F)(F)F)nn1Cc1ccc(C#N)cc1  remaining binding (cell-free assay, competition with immobilised ligand; 1 µM): 83%
O=C(Nc1cnn(-c2csc(C(=O)NC3COC3)c2)c1)Nc1c(F)cccc1Cl  remaining activity (enzyme activity, inhibitor; 5 µM): 87.8%
CCC(=N\O)/C(C)=C/c1ccc(F)cc1  remaining binding (cell-free assay, competition with immobilised ligand; 1 µM): 83%
O=C(Nc1cccc(C(=O)Nc2ccc3[nH]ncc3c2)c1)Nc1ccccc1Cl  inhibition (enzyme activity, inhibitor, FRET; 1 µM): 37.7%
CCCOc1ccc(OC)c(F)c1C(=O)c1ccc(C(=O)N[C@@H]2CNC[C@H]2NC(=O)c2ccc3[nH]ncc3c2)cc1  remaining activity (enzyme activity, inhibitor; 10 µM): 46%
Cc1ccc(C(=O)NCc2ccsc2)cc1C#Cc1cn(C(C)C)c2ncnc(N)c12  activity vs control (enzyme activity, inhibitor; 1 µM): 74%
Nc1cnc(N2CCc3cc(S(=O)(=O)Nc4c(F)cc(Cl)cc4F)cc(N4CCCC4=O)c32)nc1  remaining binding (cell-free assay, competition with immobilised ligand; 1 µM): 100%
Cc1ccc(NC(=O)c2ccc(C)c(C(F)(F)F)c2)cc1C#Cc1nn(C2CCC(O)CC2)c2ncnc(N)c12 (stereo not drawn)  remaining signal (cell-free assay; 10 µM): 72%
O=C(Nc1ccc2[nH]ncc2c1)c1cccc(NC(=S)Nc2cc(C(F)(F)F)cc(C(F)(F)F)c2)c1  inhibition (enzyme activity, inhibitor, FRET; 1 µM): 51.3%
Cc1cnc(NC2CCOCC2)nc1-n1cnc(C(=O)NC(CN)c2cc(F)cc(Cl)c2)c1 (stereo not drawn)  remaining activity (enzyme activity, inhibitor, radiometric; 1 µM): 100%
CN(C)C(=O)Cn1cc(-c2nc(C3(c4ccc(-c5cnc(N)nc5)cc4)CC3)no2)cn1  remaining binding (cell-free assay, competition with immobilised ligand; 1 µM): 100%
O=C(Cc1ccc(C(F)(F)F)cc1)Nc1cccc(C(=O)Nc2ccc3[nH]ncc3c2)c1  inhibition (enzyme activity, inhibitor, FRET; 1 µM): 46%
FC(F)c1nc2ccccc2n1-c1nc(N2CCOCC2)nc(N2CCOCC2)n1  remaining activity (enzyme activity, inhibitor; 10 µM): 83%
O=C(Nc1ccc2[nH]ncc2c1)c1cccc(NC(=O)c2cc(C(F)(F)F)ccc2F)c1  inhibition (enzyme activity, inhibitor, FRET; 1 µM): 34%
C[C@@H]1CN(c2cc(-c3n[nH]c4ccc(OC5(C)CC5)cc34)ncn2)C[C@H](C)O1  remaining binding (cell-free assay, competition with immobilised ligand; 0.1 µM): 73%
Cc1[nH]c(/C=C2\C(=O)Nc3ccc(F)cc32)c(C)c1C(=O)N[C@H]1CCN(C(=O)N(C)C)C1  remaining activity (enzyme activity, inhibitor; 0.1 µM): 34%
Cc1cc(NC(=O)c2cccc3cc(-c4cccc5[nH]nc(N)c45)ccc23)ccc1F  activity vs control (enzyme activity, inhibitor; 0.1 µM): 121%
O=C1NC(=O)c2cc(Nc3ccc(F)cc3)c(Nc3ccc(F)cc3)cc21  remaining signal (cell-free assay; 0.5 µM): 93.6%
O=C(Nc1cccc(C(=O)Nc2ccc3[nH]ncc3c2)c1)Nc1ccccc1C(F)(F)F  inhibition (enzyme activity, inhibitor, FRET; 1 µM): 51.3%
CCN(CC)CCNC(=O)c1c(C)[nH]c(/C=C2\C(=O)Nc3ccc(F)cc32)c1C  remaining activity (enzyme activity, inhibitor; 0.1 µM): 19%
CN(c1nccc(-c2cnn3ncccc23)n1)C1CC1  remaining signal (cell-free assay; 1 µM): 100%
CC(C)(C)c1nc2c(s1)c1nc(N)ncc1c1ccc(NS(=O)(=O)c3c(F)cccc3F)c(F)c12  remaining activity (enzyme activity, inhibitor, radiometric; 1 µM): 54%
COc1cc(-c2cn(C3CCc4ccccc4N(CC(F)(F)F)C3=O)nn2)ccc1-n1ccc(C)n1 (stereo not drawn)  remaining binding (cell-free assay, competition with immobilised ligand; 1 µM): 63%
COc1cc(/C=C/C(=O)CC(=O)/C=C/c2ccc(O)c(OC)c2)ccc1O  activity vs control (enzyme activity, inhibitor; 1 µM): 93%
CN([C@@H]1CCc2c(CC(=O)O)c3cc(S(C)(=O)=O)ccc3n2C1)S(=O)(=O)c1ccc(F)cc1  remaining binding (cell-free assay, competition with immobilised ligand; 1 µM): 100%
C[C@@H]1CCN(C(=O)CC#N)C[C@@H]1N(C)c1ncnc2[nH]ccc12  remaining signal (cell-free assay; 0.5 µM): 94.1%
COc1ccc2c(c1)O[C@H](c1ccc(OC)c(OC)c1)C[C@@H]2NC(=O)C1(c2ccc3c(c2)OC(F)(F)O3)CC1  remaining binding (cell-free assay, competition with immobilised ligand; 1 µM): 100%
FC(F)(F)Oc1cccc(-c2cnc3ccc(-c4ccncc4)nn23)c1  activity vs control (enzyme activity, inhibitor, radiometric; 1 µM): 16%
